System: c1ccc(CNc2ncnc3[nH]cnc23)cc1
Experiment: (§1) Inhibition of Phosphatidylinositol 4-kinase at the ATP binding site
Format: protein assay
Settings: Homo sapiens
Method in brief: (§2)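 Human erythrocyte plasma membranes (0.36 mg protein) were incubated with PI (0.12 mM, [2-3H]PI tracer), ATP at 100 µM, ouabain, vanadate, DTT, 0.6% Triton X-100, MgCl2, EGTA, KCl/NaCl and HEPES pH 7.4 for 10 min at 30 °C. Lipids were extracted and deacylated, and the aqueous phase collected. Compounds were screened at 500 µM, then IC50 fitted from single dose-response curves. Ki = IC50/(1+[S]/Km), with ATP Km 221.5 µM.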
“Phosphatidylinositol 4-kinase, PI4K (Homo sapiens) (from UniProt Q9BTU6+Q8TCG2+Q9UBF8+P42356)” gave a Km of 239 µM.

System: CCn1cnc2c(N)ncnc21
Experiment: as §1
Format: protein assay
Settings: Homo sapiens
Method in brief: as §2
In the case of “Phosphatidylinositol 4-kinase, PI4K (Homo sapiens) (from UniProt Q9BTU6+Q8TCG2+Q9UBF8+P42356)”, the Km was 257 µM.

System: Nc1ncnc2c1ncn2[C@@H]1O[C@H](CO)[C@@H](O)[C@H]1O
Experiment: as §1
Format: protein assay
Settings: Homo sapiens
Method in brief: as §2
Work on “Phosphatidylinositol 4-kinase, PI4K (Homo sapiens) (from UniProt Q9BTU6+Q8TCG2+Q9UBF8+P42356)” yielded a Km of 179 µM.

System: Nc1ncnc2c1ncn2C1CCCO1
Experiment: as §1
Format: protein assay
Settings: Homo sapiens
Method in brief: as §2
For “Phosphatidylinositol 4-kinase, PI4K (Homo sapiens) (from UniProt Q9BTU6+Q8TCG2+Q9UBF8+P42356)”, the Km was 262 µM.

System: Nc1[nH]cnc2ncnc1-2
Experiment: as §1
Format: protein assay
Settings: Homo sapiens
Method in brief: as §2
Molecule “Phosphatidylinositol 4-kinase, PI4K (Homo sapiens) (from UniProt Q9BTU6+Q8TCG2+Q9UBF8+P42356)” has a Km of 297 µM.

Target: T1, Phosphatidylinositol 4-kinase, PI4K (Homo sapiens, UniProt Q9BTU6+Q8TCG2+Q9UBF8+P42356)
Format: protein assay
Settings: not given
`Cc1nc2[nH]cnc(N)c-2n1` showed an IC50 of 195.4 µM. `Nc1ncnc2c1nc(-c1ccccc1)n2-c1ccccc1` showed an IC50 of 16.4 µM. `Nc1ncnc2c1ncn2C1CCCC1` showed an IC50 of 8.7 µM. `c1ccc(CNc2ncnc3nc[nH]c23)cc1` [6-BENZYLAMINOPURINE] showed an IC50 of 240.4 µM. For `CC(C)(C)c1ccc(-n2cnc3c(N)ncnc32)cc1`, the IC50 was 46.1 µM. `Cc1nc2c(N)ncnc2n1-c1ccccc1` showed an IC50 of 16.4 µM. With `Nc1ncnc2c1ncn2[C@@H]1O[C@H](COP(=O)(O)OP(=O)(O)O)[C@@H](O)[C@H]1O` [ADENOSINE DIPHOSPHATE] the IC50 was 145.3 µM. With `Nc1ncnc2c1nc1n2CCCC1` the IC50 was 52.4 µM. In the case of `Nc1ncnc2c1ncn2C1CCCO1` (stereo not drawn), the IC50 was 28.2 µM. `CC(C)(C)Cn1cnc2c(N)ncnc21` showed an IC50 of 12.8 µM. In the case of `Nc1ncnc2c1ncn2C1CCCCCC1`, the IC50 was 7.2 µM. Molecule `CC1(n2cnc3c(N)ncnc32)CCCCC1` has an IC50 of 7.2 µM. Molecule `Cn1ncc2c(N)ncnc21` has an IC50 of 82.5 µM. Work on `Nc1ncnc2c1ncn2-c1ccc(Cl)cc1` yielded an IC50 of 41.1 µM. `CN(C)c1ncnc2nc[nH]c12` [DIMETHYLADENINE] gave an IC50 of 218 µM. With `Cl.Nc1ncnc2nc(Br)[nH]c12` the IC50 was 215.3 µM. Work on `Cn1cnc2c(N)ncnc21` yielded an IC50 of 161 µM. In the case of `COc1cccc(-n2cnc3c(N)ncnc32)c1`, the IC50 was 22.9 µM. `Nc1nc2ncnc-2c[nH]1` [2-AMINOPURINE] showed an IC50 of 341.6 µM. `Cc1ccccc1-n1cnc2c(N)ncnc21` showed an IC50 of 23.6 µM. `CCCCCc1nc2c(N)ncnc2n1CCCCC` gave an IC50 of 126.5 µM. For `Nc1ncnc2scnc12`, the IC50 was 116.9 µM. With `Nc1ncnc2c1ncn2-c1cccnc1` the IC50 was 46.2 µM. Molecule `Nc1[nH]cnc2nc(-c3cccc4ccccc34)nc1-2` has an IC50 of 129.8 µM. `Nc1ncnc2c1ncn2-c1ccccc1` showed an IC50 of 15.4 µM. Molecule `Nc1ncnc2c1ncn2[C@@H]1O[C@H](CO)[C@@H](O)[C@H]1O` [ADENOSINE] has an IC50 of 30.3 µM. Work on `CC(C)(C)n1cnc2c(N)ncnc21` yielded an IC50 of 10.2 µM. With `CCC(CC)(CC)n1cnc2c(N)ncnc21` the IC50 was 134.1 µM. In the case of `Nc1ncnc2c1ncn2-c1cccc2ccccc12`, the IC50 was 78.8 µM. In the case of `Nc1ncnc2c1ncn2C1CCCCC1`, the IC50 was 6 µM. Molecule `Nc1ncnc2c1ncn2-c1ccccc1F` has an IC50 of 11.9 µM. For `Cl.Nc1ncnc2nc[nH]c12`, the IC50 was 182.6 µM. With `Nc1nc(N)c2[nH]c(-c3ccccc3)nc2n1` the IC50 was 199.5 µM. With `Cn1c(-c2ccccc2)nc2c(N)ncnc21` the IC50 was 34.9 µM. `CCCCCc1nc2c(N)ncnc2n1-c1ccccc1` gave an IC50 of 51.9 µM. `CC1(C)O[C@@H]2[C@H](O1)[C@@H](CO)O[C@H]2n1cnc2c(N)ncnc21` gave an IC50 of 12.1 µM. For `COc1ccc(-n2cnc3c(N)ncnc32)cc1`, the IC50 was 21.9 µM. For `Nc1ncnc2c1ncn2-c1cccc(F)c1`, the IC50 was 25.6 µM. Work on `Nc1ncnc2[nH]ncc12` yielded an IC50 of 144.9 µM. For `Nc1nc(N)c2nc[nH]c2n1.O=S(=O)(O)O`, the IC50 was 146.8 µM. In the case of `CCn1cnc2c(N)ncnc21`, the IC50 was 32.4 µM. Work on `Nc1ncnc2c1ncn2Cc1ccccc1` [9-BENZYL-9H-ADENINE] yielded an IC50 of 84.4 µM. `Nc1ncnc2c1ncn2C12CC3CC(CC(C3)C1)C2` gave an IC50 of 6 µM. With `Nc1ncnc2c1ncn2C1O[C@H](CI)[C@@H](O)[C@H]1O` (stereo partly drawn) the IC50 was 23.1 µM. Work on `Nc1ncnc2ccccc12` [4-AMINOQUINAZOLINE] yielded an IC50 of 91.7 µM. Molecule `Nc1ncnc2[nH]c(-c3ccccc3)nc12` has an IC50 of 48.8 µM. In the case of `Nc1[nH]cnc2nc(-c3ccccn3)nc1-2`, the IC50 was 75.6 µM. With `CC(C)n1cnc2c(N)ncnc21` the IC50 was 14.9 µM. Molecule `CCCCCc1nc2[nH]cnc(N)c-2n1` has an IC50 of 68.9 µM. `Cl.Nc1[nH]cnc2nc(NCc3ccccc3)nc1-2` gave an IC50 of 133 µM. With `Nc1ncnc2cc3ccccc3cc12` the IC50 was 33 µM. `Nc1ncnc2c1cnn2-c1ccccc1` showed an IC50 of 16.1 µM.

System: not listed separately
Experiment: Vmax value was determined
Format: ADME
Settings: not given
For `c1ccc(CNc2ncnc3nc[nH]c23)cc1` [6-BENZYLAMINOPURINE], the Vmax was 25800 c.p.m. In the case of `Nc1ncnc2c1ncn2C1CCCO1` (stereo not drawn), the Vmax was 25800 c.p.m. For `Nc1ncnc2c1ncn2[C@@H]1O[C@H](CO)[C@@H](O)[C@H]1O` [ADENOSINE], the Vmax was 31400 c.p.m. With `Cl.Nc1ncnc2nc[nH]c12` the Vmax was 22800 c.p.m. In the case of `CCn1cnc2c(N)ncnc21`, the Vmax was 20800 c.p.m.

Target: T1, Phosphatidylinositol 4-kinase, PI4K
Experiment: Binding affinity (Ki) against human phosphatidylinositol 4-kinase
Format: protein assay
Settings: not given
Method in brief: as §2
Work on `Cc1nc2[nH]cnc(N)c-2n1` yielded a Ki of 134.3 µM. With `Nc1ncnc2c1nc(-c1ccccc1)n2-c1ccccc1` the Ki was 11 µM. Work on `Nc1ncnc2c1ncn2C1CCCC1` yielded a Ki of 6 µM. For `c1ccc(CNc2ncnc3nc[nH]c23)cc1` [6-BENZYLAMINOPURINE], the Ki was 199 µM. With `CC(C)(C)c1ccc(-n2cnc3c(N)ncnc32)cc1` the Ki was 31.7 µM. For `Cc1nc2c(N)ncnc2n1-c1ccccc1`, the Ki was 11 µM. Molecule `Nc1ncnc2c1ncn2[C@@H]1O[C@H](COP(=O)(O)OP(=O)(O)O)[C@@H](O)[C@H]1O` [ADENOSINE DIPHOSPHATE] has a Ki of 100.1 µM. Molecule `Nc1ncnc2c1nc1n2CCCC1` has a Ki of 35.8 µM. `Nc1ncnc2c1ncn2C1CCCO1` (stereo not drawn) showed a Ki of 21.2 µM. Work on `CC(C)(C)Cn1cnc2c(N)ncnc21` yielded a Ki of 9 µM. Molecule `Nc1ncnc2c1ncn2C1CCCCCC1` has a Ki of 5 µM. Molecule `CC1(n2cnc3c(N)ncnc32)CCCCC1` has a Ki of 5 µM. Work on `Cn1ncc2c(N)ncnc21` yielded a Ki of 56.8 µM. Molecule `Nc1ncnc2c1ncn2-c1ccc(Cl)cc1` has a Ki of 28.2 µM. In the case of `CN(C)c1ncnc2nc[nH]c12` [DIMETHYLADENINE], the Ki was 150.2 µM. For `Cl.Nc1ncnc2nc(Br)[nH]c12`, the Ki was 148.4 µM. Work on `Cn1cnc2c(N)ncnc21` yielded a Ki of 110.9 µM. In the case of `COc1cccc(-n2cnc3c(N)ncnc32)c1`, the Ki was 15.8 µM. Molecule `Nc1nc2ncnc-2c[nH]1` [2-AMINOPURINE] has a Ki of 235.4 µM. Molecule `Cc1ccccc1-n1cnc2c(N)ncnc21` has a Ki of 16.5 µM. For `Nc1ncnc2scnc12`, the Ki was 80.6 µM. `Nc1ncnc2c1ncn2-c1cccnc1` showed a Ki of 31.8 µM. Molecule `Nc1[nH]cnc2nc(-c3cccc4ccccc34)nc1-2` has a Ki of 89.5 µM. `Nc1ncnc2c1ncn2-c1ccccc1` showed a Ki of 10.3 µM. `Nc1ncnc2c1ncn2[C@@H]1O[C@H](CO)[C@@H](O)[C@H]1O` [ADENOSINE] showed a Ki of 19.2 µM. Work on `CC(C)(C)n1cnc2c(N)ncnc21` yielded a Ki of 6.9 µM. For `CCC(CC)(CC)n1cnc2c(N)ncnc21`, the Ki was 93.7 µM. `Nc1ncnc2c1ncn2-c1cccc2ccccc12` showed a Ki of 54.4 µM. In the case of `Nc1ncnc2c1ncn2C1CCCCC1`, the Ki was 3.7 µM. Molecule `Nc1ncnc2c1ncn2-c1ccccc1F` has a Ki of 8.3 µM. For `Cl.Nc1ncnc2nc[nH]c12`, the Ki was 85.8 µM. For `Nc1nc(N)c2[nH]c(-c3ccccc3)nc2n1`, the Ki was 137.7 µM. Molecule `Cn1c(-c2ccccc2)nc2c(N)ncnc21` has a Ki of 24.1 µM. `CCCCCc1nc2c(N)ncnc2n1-c1ccccc1` showed a Ki of 35.8 µM. `CC1(C)O[C@@H]2[C@H](O1)[C@@H](CO)O[C@H]2n1cnc2c(N)ncnc21` gave a Ki of 8.4 µM. With `COc1ccc(-n2cnc3c(N)ncnc32)cc1` the Ki was 15.2 µM. With `Nc1ncnc2c1ncn2-c1cccc(F)c1` the Ki was 17.9 µM. `Nc1ncnc2[nH]ncc12` showed a Ki of 99.9 µM. Molecule `Nc1nc(N)c2nc[nH]c2n1.O=S(=O)(O)O` has a Ki of 101.2 µM. Molecule `CCn1cnc2c(N)ncnc21` has a Ki of 25.5 µM. Molecule `Nc1ncnc2c1ncn2Cc1ccccc1` [9-BENZYL-9H-ADENINE] has a Ki of 57.9 µM. `Nc1ncnc2c1ncn2C12CC3CC(CC(C3)C1)C2` gave a Ki of 4.1 µM. With `Nc1ncnc2c1ncn2C1O[C@H](CI)[C@@H](O)[C@H]1O` (stereo partly drawn) the Ki was 15.9 µM. For `Nc1ncnc2ccccc12` [4-AMINOQUINAZOLINE], the Ki was 63.4 µM. In the case of `Nc1ncnc2[nH]c(-c3ccccc3)nc12`, the Ki was 33.6 µM. `Nc1[nH]cnc2nc(-c3ccccn3)nc1-2` showed a Ki of 52.3 µM. With `CC(C)n1cnc2c(N)ncnc21` the Ki was 10.3 µM. For `CCCCCc1nc2[nH]cnc(N)c-2n1`, the Ki was 47.5 µM. With `Cl.Nc1[nH]cnc2nc(NCc3ccccc3)nc1-2` the Ki was 91.7 µM. In the case of `Nc1ncnc2cc3ccccc3cc12`, the Ki was 22.7 µM. With `Nc1ncnc2c1cnn2-c1ccccc1` the Ki was 11 µM.
